What all share (type): functional
Assay [1] concerns Bacillus subtilis. The assay can be described thus: Antimicrobial activity against ceftriazone-resistant Bacillus subtilis after 24 hrs. In outline:
(§1)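 Twofold serial broth dilution in Mueller-Hinton broth. MHB was used both to dilute the bacterial suspension and for the twofold compound dilutions, giving 10^3 cfu/ml bacteria per well after inoculation. Solvent, medium and organism-only wells served as controls. Each organism was run in triplicate.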

The subject of assay [2] is Bacillus subtilis. The assay is described as follows: Antimicrobial activity against Bacillus subtilis ATCC 6633 after 24 hrs. Particulars: for MIC: Bacillus subtilis, ATCC 6633, 24 h. In short, it runs like this:
(§2)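 MIC by twofold serial dilution in Mueller-Hinton broth (MHB); MHB also used to dilute the bacterial suspension. Wells held 10^3 cfu/ml bacteria after inoculation. Controls: 80% DMSO, 20% EtOH, methanol, DMSO, PBS, organism alone and medium alone. Triplicate in each run. MIC taken as the lowest concentration completely inhibiting macroscopic growth.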

The subject of assay [3] is Candida albicans. The assay is described as follows: Antimicrobial activity against multidrug-resistant Candida albicans isolates after 24 to 48 hrs. In outline: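 Yeast broth microdilution following CLSI M27-A, with Sabouraud dextrose medium noted for antifungal assays. Fresh cultures at McFarland 0.5 (10^6 cfu/ml) were diluted to 10^4 cfu/ml and inoculated into twofold compound dilutions. Trays were incubated at 35 °C in a humid chamber and read at 48 h, in triplicate. MIC was the lowest concentration giving complete macroscopic growth inhibition.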

Assay [4] deals with Staphylococcus aureus. The assay can be described thus: Antimicrobial activity against Staphylococcus aureus ATCC 25923 after 24 hrs. Particulars: ATCC 25923, 24 h. In outline:
as §1

The subject of assay [5] is Klebsiella pneumoniae. The assay can be described thus: Antimicrobial activity against multidrug-resistant Klebsiella pneumoniae after 24 hrs. In short, it runs like this:
as §1

Assay [6] deals with Escherichia coli. The assay is described as follows: Antimicrobial activity against Escherichia coli ATCC 25922 after 24 hrs. Particulars: ATCC 25922, 24 h. In outline: as §2
Assay [7] has as its system Candida albicans. The assay can be described thus: Antimicrobial activity against Candida albicans ATCC 10231 after 24 to 48 hrs. In outline:
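Twofold serial dilution following CLSI M27-A. Yeast suspension made at 10^4 cfu/ml by diluting a fresh culture at McFarland 0.5 (10^6 cfu/ml). Inoculated into the diluted compound, incubated at 35 °C in a humid chamber, read after 48 h. Triplicate in each run. MIC is the lowest concentration completely inhibiting macroscopic growth.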

Assay [8] concerns Klebsiella pneumoniae. The assay can be described thus: Antimicrobial activity against Klebsiella pneumoniae RSHM 574 after 24 hrs. Particulars: RSHM 574, 24 h. In short, it runs like this:
as §2

A further assay concerns Pseudomonas aeruginosa. The assay is described as follows: Antimicrobial activity against Pseudomonas aeruginosa ATCC […] after 24 hrs. In short, it runs like this: as §2
For assay [9], the system named is Escherichia coli. The assay can be described thus: Antimicrobial activity against multidrug-resistant Escherichia coli after 24 hrs. In outline: as §1
Assay [10] concerns Staphylococcus aureus. The assay can be described thus: Antimicrobial activity against multidrug-resistant Staphylococcus aureus after 24 hrs. In outline: as §1

The record followed here is ChEMBL document CHEMBL1138547, “Synthesis, biological evaluation and 2D-QSAR analysis of benzoxazoles as antimicrobial agents” (2009).

Converted amounts (≈) assume the structure as drawn.

As a reminder, the MIC is the least concentration at which growth counts as inhibited. A low value points to inhibition by little substance. Consider `O=[N+]([O-])c1ccc2oc(Cc3ccc(F)cc3)nc2c1`, for which the minimum inhibitory concentration (MIC) against Bacillus subtilis [1] stood at 50 µg/mL (≈ 184 µM); against Bacillus subtilis [2], 12.5 µg/mL (≈ 45.9 µM); against Candida albicans [3], 50 µg/mL (≈ 184 µM); against Staphylococcus aureus [4] it was 100 µg/mL (≈ 367 µM); in the assay on Klebsiella pneumoniae [5], 100 µg/mL (≈ 367 µM); with Escherichia coli [6], 50 µg/mL (≈ 184 µM). The minimal inhibitory concentration (MIC) against Candida albicans [7] came out at 100 µg/mL (≈ 367 µM); against Klebsiella pneumoniae [8], 50 µg/mL (≈ 184 µM); in the assay on Pseudomonas aeruginosa, 25 µg/mL (≈ 91.8 µM); with Escherichia coli [9] it was 50 µg/mL (≈ 184 µM); with Staphylococcus aureus [10] it was 100 µg/mL (≈ 367 µM). Further, in the assay with Bacillus subtilis [2], the “log(1/C)” value is on record as 4.338.
As for `CC(C)(C)c1ccc(-c2nc3ccc(N)cc3o2)cc1`, the MIC against Bacillus subtilis [1] was determined as 25 µg/mL (≈ 93.9 µM); against Bacillus subtilis [2], 25 µg/mL (≈ 93.9 µM); in the assay with Candida albicans [3], 50 µg/mL (≈ 188 µM); in the assay on Staphylococcus aureus [4], 100 µg/mL (≈ 375 µM); with Klebsiella pneumoniae [5], 100 µg/mL (≈ 375 µM); in the assay with Escherichia coli [6] it was 50 µg/mL (≈ 188 µM). Also, the minimal inhibitory concentration (MIC) stood at 50 µg/mL (≈ 188 µM) in the assay with Candida albicans [7]; 50 µg/mL (≈ 188 µM) in the assay on Klebsiella pneumoniae [8]; 25 µg/mL (≈ 93.9 µM) in the assay on Pseudomonas aeruginosa; 100 µg/mL (≈ 375 µM) in the assay on Escherichia coli [9]; 100 µg/mL (≈ 375 µM) with Staphylococcus aureus [10]. Also, the “log(1/C)” value in the assay on Bacillus subtilis [2] is on record as 4.027.
Take `CC(C)(C)c1ccc(-c2nc3ccc([N+](=O)[O-])cc3o2)cc1`: the minimal inhibitory concentration (MIC) amounted to 100 µg/mL (≈ 337 µM) against Bacillus subtilis [1]; 50 µg/mL (≈ 169 µM) in the assay with Bacillus subtilis [2]; 100 µg/mL (≈ 337 µM) with Candida albicans [3]; 100 µg/mL (≈ 337 µM) in the assay on Staphylococcus aureus [4]; 100 µg/mL (≈ 337 µM) with Klebsiella pneumoniae [5]; 50 µg/mL (≈ 169 µM) in the assay with Escherichia coli [6]. Moreover, the MIC against Candida albicans [7] is 50 µg/mL (≈ 169 µM); against Klebsiella pneumoniae [8], 50 µg/mL (≈ 169 µM); in the assay on Pseudomonas aeruginosa, 50 µg/mL (≈ 169 µM); in the assay with Escherichia coli [9], 100 µg/mL (≈ 337 µM); in the assay with Staphylococcus aureus [10], 100 µg/mL (≈ 337 µM). The “log(1/C)” value in the assay on Bacillus subtilis [2] turned out to be 3.773.
As to `CCc1ccc(-c2nc3cc([N+](=O)[O-])ccc3o2)cc1`, the MIC with Bacillus subtilis [1] came to 25 µg/mL (≈ 93.2 µM); against Bacillus subtilis [2], 50 µg/mL (≈ 186 µM); with Candida albicans [3], 100 µg/mL (≈ 373 µM); against Staphylococcus aureus [4] it was 100 µg/mL (≈ 373 µM); against Klebsiella pneumoniae [5], 100 µg/mL (≈ 373 µM); in the assay on Escherichia coli [6] it was 50 µg/mL (≈ 186 µM). For the same compound, the MIC with Candida albicans [7] was 50 µg/mL (≈ 186 µM); in the assay with Klebsiella pneumoniae [8], 50 µg/mL (≈ 186 µM); against Pseudomonas aeruginosa, 50 µg/mL (≈ 186 µM); against Escherichia coli [9], 100 µg/mL (≈ 373 µM); with Staphylococcus aureus [10] it was 100 µg/mL (≈ 373 µM). Besides, the “log(1/C)” value in the assay with Bacillus subtilis [2] is 3.73.
Turning to `CCc1ccc(-c2nc3ccc(N)cc3o2)cc1`, the minimum inhibitory concentration (MIC) in the assay with Bacillus subtilis [1] turned out to be 100 µg/mL (≈ 420 µM); against Bacillus subtilis [2] it was 50 µg/mL (≈ 210 µM); against Candida albicans [3], 50 µg/mL (≈ 210 µM); in the assay with Staphylococcus aureus [4], 100 µg/mL (≈ 420 µM); with Klebsiella pneumoniae [5], 100 µg/mL (≈ 420 µM); in the assay with Escherichia coli [6], 50 µg/mL (≈ 210 µM). The minimal inhibitory concentration (MIC) in the assay on Candida albicans [7] was 50 µg/mL (≈ 210 µM); with Klebsiella pneumoniae [8] it was 50 µg/mL (≈ 210 µM); in the assay on Pseudomonas aeruginosa, 50 µg/mL (≈ 210 µM); against Escherichia coli [9] it was 100 µg/mL (≈ 420 µM); against Staphylococcus aureus [10] it was 100 µg/mL (≈ 420 µM). The “log(1/C)” value in the assay on Bacillus subtilis [2] came out at 3.678.
Consider `O=[N+]([O-])c1ccc2oc(-c3ccc(F)cc3)nc2c1`, for which the MIC was 25 µg/mL (≈ 96.8 µM) against Bacillus subtilis [1]; 50 µg/mL (≈ 194 µM) in the assay with Bacillus subtilis [2]; 100 µg/mL (≈ 387 µM) against Candida albicans [3]; 100 µg/mL (≈ 387 µM) in the assay on Staphylococcus aureus [4]; 100 µg/mL (≈ 387 µM) against Klebsiella pneumoniae [5]; 50 µg/mL (≈ 194 µM) against Escherichia coli [6]. Moreover, the MIC against Candida albicans [7] is 50 µg/mL (≈ 194 µM); in the assay on Klebsiella pneumoniae [8], 50 µg/mL (≈ 194 µM); with Pseudomonas aeruginosa, 50 µg/mL (≈ 194 µM); against Escherichia coli [9], 100 µg/mL (≈ 387 µM); with Staphylococcus aureus [10], 100 µg/mL (≈ 387 µM). Further, the “log(1/C)” value in the assay on Bacillus subtilis [2] was 3.713.
Turning to `Nc1ccc2oc(Cc3ccc(F)cc3)nc2c1`, the minimum inhibitory concentration (MIC) turned out to be 50 µg/mL (≈ 206 µM) against Bacillus subtilis [1]; 50 µg/mL (≈ 206 µM) in the assay with Bacillus subtilis [2]; 50 µg/mL (≈ 206 µM) with Candida albicans [3]; 200 µg/mL (≈ 826 µM) against Staphylococcus aureus [4]; 100 µg/mL (≈ 413 µM) against Klebsiella pneumoniae [5]; 50 µg/mL (≈ 206 µM) in the assay with Escherichia coli [6]. The MIC in the assay on Candida albicans [7] was found to be 100 µg/mL (≈ 413 µM); with Klebsiella pneumoniae [8] it was 50 µg/mL (≈ 206 µM); against Pseudomonas aeruginosa, 50 µg/mL (≈ 206 µM); against Escherichia coli [9], 25 µg/mL (≈ 103 µM); against Staphylococcus aureus [10] it was 100 µg/mL (≈ 413 µM). Besides, in the assay with Bacillus subtilis [2], the “log(1/C)” value is on record as 3.685.
On to `Nc1ccc2nc(Cc3ccc(F)cc3)oc2c1`, for which the MIC turned out to be 50 µg/mL (≈ 206 µM) in the assay on Bacillus subtilis [1]; 50 µg/mL (≈ 206 µM) against Bacillus subtilis [2]; 50 µg/mL (≈ 206 µM) against Candida albicans [3]; 100 µg/mL (≈ 413 µM) against Staphylococcus aureus [4]; 100 µg/mL (≈ 413 µM) against Klebsiella pneumoniae [5]; 50 µg/mL (≈ 206 µM) against Escherichia coli [6]. The MIC in the assay with Candida albicans [7] is 50 µg/mL (≈ 206 µM); in the assay on Klebsiella pneumoniae [8], 50 µg/mL (≈ 206 µM); against Pseudomonas aeruginosa, 25 µg/mL (≈ 103 µM); against Escherichia coli [9] it was 50 µg/mL (≈ 206 µM); against Staphylococcus aureus [10], 100 µg/mL (≈ 413 µM). For the same compound, in the assay on Bacillus subtilis [2], the “log(1/C)” value was 3.685.
